The values that follow come from PubChem BioAssay AID504382 (The Scripps Research Institute Molecular Screening Center, 2011).

Hit rate of the full screen: of about 2,500 compounds, about 460 (18%) were called active.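 Rule for the calls: active = mean activation above a cutoff of low control average plus 3 SD from the earlier screen (cut at about 12% in these data); inactive = the rest.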 A selection follows.

The experiment is described as follows: compound fluorescence interference without thin filaments, confirmation, artefact control for cardiac RTF calcium sensitizer project, biochemical (AID 504382). To be noted: IANBD fluorescence interference counterscreen, buffer, EC20 Ca2+; at 7.2 µM; active compounds read high; scaled: EC20 calcium 0, EC100 calcium 100. An outline of the steps: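 Medium: MOPS buffer, 190 mM, with KCl, MgCl2, EGTA, NTA, DTT, pH 7.20; Dosing: one dose of 7.2 µM, 0.7% DMSO; Probe or stimulus: calcium at EC20 level, 0.472 mM final; Incubation: 15 min, 25 °C; Evaluation: compound fluorescence interference relative to control well signal range; Signal: fluorescence, 480/540 nm.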
In general terms: Counterscreens check selectivity or assay interference.
Turning to `N#CC1=C(N)Oc2cc(O)c(Cl)cc2C1c1ccccc1F` (centres undefined), the fluorescence artifact activation was 54.3% (active). In the case of `COc1cc(OC)c(NC(=O)c2cc3ccccc3cc2O)cc1Cl` it was 0.48% (inactive); in that of `O=C1c2cccc3cc([N+](=O)[O-])cc(c23)C(=O)N1CCN1CCCC1`, 0.08% (inactive); in that of `Cc1ccc(S(=O)(=O)Nc2ccc3ncccc3c2[N+](=O)[O-])cc1`, 0.33% (inactive). As to `O=C(Cn1ncc2c3ccccc3n(Cc3cccc(Cl)c3)c2c1=O)NCC1CCCO1` (centres undefined), the fluorescence artifact activation is 0.38% (inactive).

With `O=C1CCc2cc(S(=O)(=O)NC3CCCCC3)ccc2N1`, the fluorescence artifact activation was -0.07% (inactive).

In the case of `CC(=O)c1ccc(NC(=O)C2CCCN(S(=O)(=O)c3c(C)[nH]c(=O)[nH]c3=O)C2)cc1` (centres undefined), the fluorescence artifact activation is 20.3% (active). `COc1cccc(N=C2NC(=O)/C(=C/c3cc([N+](=O)[O-])ccc3O)S2)c1`: the fluorescence artifact activation is 0.01% (inactive). On to `CCc1ccc(C(=O)NNc2ccccc2F)cc1`, for which the fluorescence artifact activation was 1.03% (inactive). For `C=C[C@@](C)(O)CC[C@@H]1[C@@]2(C)CCCC(C)(C)[C@@H]2CC[C@@]1(C)O`, the fluorescence artifact activation was 0.16% (inactive).

With `O=C(CNC(=O)C12CC3CC(CC(C3)C1)C2)OCC(=O)N1CCCCC1`, the fluorescence artifact activation was 0.38% (inactive).

Consider `O=C(Nc1ccccc1C(=O)N/N=C/c1ccco1)c1ccc(F)cc1`, for which the fluorescence artifact activation is 1.44% (inactive).

As for `O=C(NN1C(=O)/C(=C/c2ccc(O)cc2)SC1=S)c1cccc(O)c1`, the fluorescence artifact activation was 0.01% (inactive). As for `O=C(Nc1ccccc1)c1ccc(NCCc2ccccc2)c([N+](=O)[O-])c1`, the fluorescence artifact activation was 0.33% (inactive).

Consider `O=C/C(=C\Nc1ccc(S(=O)(=O)CCO)cc1)c1nc2cc(Cl)ccc2o1`, for which the fluorescence artifact activation was 20.2% (active).

As for `O=C(NCC1CCCO1)c1ccc2c(c1)C(=O)N(c1cccc([N+](=O)[O-])c1)C2=O` (centres undefined), the fluorescence artifact activation was 14% (active). For `Fc1ccc(OCc2nnc(SCCN3CCOCC3)o2)cc1`, the fluorescence artifact activation is -0.06% (inactive). Take `CC1CCCCC1NS(=O)(=O)CCNC(=O)c1ccccc1` (centres undefined): the fluorescence artifact activation is -0.01% (inactive).

Consider `CCSC1=NSC2=NC(=O)/C(=C\c3coc4ccccc4c3=O)C(=N)N12`, for which the fluorescence artifact activation is 24.5% (active). For `CCCN1C(=O)/C(=C\C=C2\N(CC)c3ccccc3C2(C)C)SC1=S`, the fluorescence artifact activation is 0.28% (inactive).

Consider `C[C@@H](C(=O)N1CCNCC1)n1cc(CCCN=C(N)N)nn1`, for which the fluorescence artifact activation was 29.3% (active). Regarding `CCCC(=O)Nc1ccc(-c2cnc(-c3ccc(NC(=O)CCC)cc3)nc2)cc1`, the fluorescence artifact activation is 0.08% (inactive). Turning to `O=C(COc1ccccc1Cl)N1CCN(c2ccccn2)CC1`, the fluorescence artifact activation was 0.24% (inactive). On to `Cc1cc(O)c(CN(C)C)c2c1C(=O)/C(=C/c1ccco1)O2`, for which the fluorescence artifact activation was 0% (inactive). As to `Cc1ccc(NC(=O)CSc2nnc(-c3cccnc3)s2)cc1`, the fluorescence artifact activation was 258% (active). `CCC(=O)Nc1ccc2oc(-c3cccnc3)nc2c1`: the fluorescence artifact activation was 77.1% (active). Consider `COc1ccc(-n2nc3c(N4CCC(C(=O)N5CCC(C)CC5)CC4)nnc(C)c3c2C)cc1`, for which the fluorescence artifact activation is 0.01% (inactive).

In the case of `CCOc1ccc(NC(=O)C2CCN(S(=O)(=O)c3cccnc3)CC2)cc1`, the fluorescence artifact activation is -0.04% (inactive). Consider `CCN1C(=O)[C@@H]2Cc3c([nH]c4ccccc34)C(c3ccc(OC)cc3)N2C1=S` (some centres undefined), for which the fluorescence artifact activation is -0.08% (inactive).

As to `COc1ccc(Cl)cc1NC(=O)CN(C)C(=O)COc1ccccc1F`, the fluorescence artifact activation is 0.35% (inactive). For the compound `CCC1(c2ccccc2)NC(=O)N(CC(=O)Nc2ccc(OC)nc2)C1=O` (centres undefined), the fluorescence artifact activation was -0.05% (inactive). `CC(=O)NC(Cc1ccc(F)c(F)c1)C(=O)NC1CCN(S(=O)(=O)c2ccc(C)cc2)CC1` (centres undefined): the fluorescence artifact activation was -0.07% (inactive). `CC1=C/C(=C\C=C(C#N)C#N)N(C)c2ccccc21`: the fluorescence artifact activation is 0.3% (inactive). As for `COc1ccc2ccccc2c1C(O)c1nccn1C` (centres undefined), the fluorescence artifact activation is 10.5% (inactive). Under `CCOC(=O)c1c(C)oc2c1c(C=NCCO)c(O)c1ccccc12` stands 0.07% (inactive). Under `O=C(Oc1ccc2ccc(=O)oc2c1)c1cccs1` stands 0.02% (inactive); under `COc1ccc(N2CCN(C(=O)c3ccc(OCC4CCCO4)cc3)CC2)cc1` (centres undefined), 23.9% (active); under `O=C(CN1CCN(c2ccccc2F)CC1)NCc1ccc(Cl)cc1`, 0.16% (inactive). On to `CC1=NN(C(=O)c2ccc(Cn3ccc([N+](=O)[O-])n3)cc2)C(O)(C(F)(F)F)C1` (centres undefined), for which the fluorescence artifact activation is 5.1% (inactive). Turning to `CCC(CC)NC(=O)Nc1ccccc1C`, the fluorescence artifact activation was 0.09% (inactive).

In the case of `CC(OC(=O)/C(C#N)=C/c1ccc(N(C)C)cc1)C(=O)N(C)c1ccccc1` (centres undefined), the fluorescence artifact activation was 0.19% (inactive).

Turning to `CC(C)c1ccc(NS(=O)(=O)c2cccc3cccnc23)cc1`, the fluorescence artifact activation was 168% (active).

In the case of `O=C(Cn1c(=O)oc2cc(S(=O)(=O)N3CCCC3)ccc21)N1CCc2ccccc2C1`, the fluorescence artifact activation was 0.09% (inactive). Turning to `COc1cc(/C=C(\C#N)c2nc3ccccc3s2)ccc1OCC(=O)Nc1ccccc1`, the fluorescence artifact activation is 36.6% (active). With `COc1ccc(C2=NN(C(=O)COC(=O)c3ccc(NC(=O)CC#N)cc3)C(c3ccco3)C2)cc1` (centres undefined), the fluorescence artifact activation was 2.58% (inactive). Regarding `CCOc1cc(C#N)ccc1OCC(=O)N1CCc2ccccc2C1`, the fluorescence artifact activation is 0.13% (inactive). On to `CC(=O)c1cc(NC(=O)c2ccccc2)c(=O)oc1/C=C/N(C)C`, for which the fluorescence artifact activation is 0.09% (inactive). Consider `CCc1ccc2c(COC(=O)CNS(=O)(=O)c3ccc(NC(C)=O)cc3)cc(=O)oc2c1`, for which the fluorescence artifact activation was 2.6% (inactive). Regarding `Nc1ccc2c3c(cccc13)CC2`, the fluorescence artifact activation is 0.07% (inactive).

With `CC1CC(C)CN(S(=O)(=O)N2CCCC(C(=O)NC3CCCCC3)C2)C1` (centres undefined), the fluorescence artifact activation is 78.2% (active). In the case of `CCn1cc(/C=C/C(=O)Nc2c(C)nn(Cc3ccccc3C)c2C)cn1`, the fluorescence artifact activation is 0.05% (inactive).

Regarding `CCCC(=O)NCCCc1nc2ccccc2n1C`, the fluorescence artifact activation is 43.2% (active). As to `CCOc1cccc2c1OC1(C)CC2NC(=O)N1c1cccc(C(=O)NCc2ccccn2)c1` (centres undefined), the fluorescence artifact activation was 0.6% (inactive). For the compound `CCOC(=O)c1ccccc1-n1nnnc1C`, the fluorescence artifact activation is 0.06% (inactive). Turning to `CCOC(=O)C1C(=O)NC(SCC(N)=O)=C(C#N)C1c1ccccc1OCC` (centres undefined), the fluorescence artifact activation was 0.28% (inactive). Under `CCc1ccccc1NC(=O)COc1ccc2c(=O)c(Oc3cc(C)ccc3C)coc2c1` stands 664% (active). Under `COc1ccc(NC(=O)C2CC2)cc1OC1CCCC1` stands 0.04% (inactive); under `COC1C(CO)OC(n2c3c(Cl)cccc3c3c4c(c5c6cccc(Cl)c6[nH]c5c32)C(=O)NC4=O)C(O)C1O` (centres undefined), 0.02% (inactive).

`COc1ccc(C(=O)Nc2cc(C(C)=O)c(/C=C/N(C)C)oc2=O)cc1`: the fluorescence artifact activation is 9.8% (inactive).
